Reference: ChEMBL document CHEMBL1159065, “Conjugates of desferrioxamine B (DFOB) with derivatives of adamantane or with orally available chelators as potential agents for treating iron overload” (J Med Chem, 2010)
Converted amounts (≈) assume the structure as drawn. The source made the active and inactive calls. The calls are words filed in the database; no cut-off is given here.

How the values were obtained:
[1] = Partition coefficient, log P by shake flask method; assay type: physicochemical; details: octanol/water
[2] = Toxicity in human SK-N-MC cells by MTT method; assay type: cell-based
Method in brief: (§1)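 MTT proliferation assay giving IC50; MTT colour checked proportional to viable cell number by Trypan blue (SK-N-MC) or total cell protein (MDCK II). SK-N-MC grown as in earlier work; MDCK II cultured by standard procedures.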

SK-N-MC [3] = test: Induction of [59Fe] mobilization in human SK-N-MC cells prelabeled with [59Fe]transferrin at 50 uM after 3 hrs relative to untreated control; assay type: functional
Method in brief: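 Cells prelabeled with 59Fe-Tf (0.75 μM), 3 h, 37 °C; washed four times in ice-cold PBS, then exposed to chelator (50 μM) 3 h at 37 °C. Medium removed by Pasteur pipet; gamma counting of cell pellet and supernatant gives released 59Fe as % of cellular 59Fe. Mean ± SD, three experiments, triplicate determinations each.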

[4] = molecular target: Serotransferrin (Homo sapiens) (UniProt P02787); test: Inhibition of [59Fe] uptake from [59Fe]transferrin in human SK-N-MC cells assessed as at 50 uM after 3 hrs relative to untreated control; values are per cent of control
Sequence of Serotransferrin (Homo sapiens) (P02787 whole entry): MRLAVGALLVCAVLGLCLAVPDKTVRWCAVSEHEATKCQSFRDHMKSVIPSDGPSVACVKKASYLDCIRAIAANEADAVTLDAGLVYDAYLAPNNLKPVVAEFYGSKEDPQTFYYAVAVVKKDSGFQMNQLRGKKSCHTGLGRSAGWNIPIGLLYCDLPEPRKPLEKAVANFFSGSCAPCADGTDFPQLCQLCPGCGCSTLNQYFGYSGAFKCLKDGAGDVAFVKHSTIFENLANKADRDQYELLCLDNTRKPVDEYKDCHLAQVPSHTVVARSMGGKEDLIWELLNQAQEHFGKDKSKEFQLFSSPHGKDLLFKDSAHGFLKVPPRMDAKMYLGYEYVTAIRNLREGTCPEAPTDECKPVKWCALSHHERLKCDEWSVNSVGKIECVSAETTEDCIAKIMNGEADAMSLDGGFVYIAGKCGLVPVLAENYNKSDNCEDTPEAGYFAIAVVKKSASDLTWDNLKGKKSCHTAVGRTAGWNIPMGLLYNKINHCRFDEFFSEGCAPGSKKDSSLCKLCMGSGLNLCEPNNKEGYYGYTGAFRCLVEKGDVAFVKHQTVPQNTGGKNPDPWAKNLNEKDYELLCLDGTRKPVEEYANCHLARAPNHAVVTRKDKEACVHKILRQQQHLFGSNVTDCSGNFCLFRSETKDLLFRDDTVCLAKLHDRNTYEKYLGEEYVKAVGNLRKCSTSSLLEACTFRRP

[5] = Partition coefficient, log P by RP-HPLC; assay type: physicochemical; details: octanol/water
[6] = Toxicity in MDCK cells by MTT method; assay type: cell-based, Canis lupus familiaris; details: dog; method in brief: as §1
SK-N-MC [7] = test: Induction of [59Fe] mobilization in human SK-N-MC cells prelabeled with [59Fe]transferrin at 50 uM after 3 hrs relative to desferrioxamine B; assay type: functional
Method in brief: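 Cells were prelabeled with 59Fe-Tf (0.75 μM) for 3 h at 37 °C, washed four times with ice-cold PBS, then exposed to chelator (50 μM) for 3 h at 37 °C. Released 59Fe in the medium and cell-pellet 59Fe were counted by γ-counter. DFOB was run in parallel. Data are mean ± SD of three experiments, each with triplicate determinations.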

[8] = molecular target: Serotransferrin (Homo sapiens) (UniProt P02787); test: Inhibition of [59Fe] uptake from [59Fe]transferrin in human SK-N-MC cells at 50 uM after 3 hrs relative to relative to desferrioxamine B; assay type: cell-based
Method in brief: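 SK-N-MC cells incubated with 59Fe-Tf (0.75 μM) plus chelator (50 μM), 3 h at 37 °C; washed four times in ice-cold PBS, then Pronase (1 mg/mL) 30 min at 4 °C. Pronase-insensitive pellet after centrifugation taken as internalized 59Fe, expressed as % of untreated control. Mean ± SD, three experiments, triplicate determinations each.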

[9] = Solubility in water; assay type: physicochemical

| Structure (SMILES) | logP [1] | IC50 [2] [µM] | Activity (SK-N-MC [3]) | residual activity [4] [%] | logP [5] | IC50 [6] [µM] | fold change (FC) (SK-N-MC [7]) | inhibition [8] | solubility [9] [mM] |
| --- | --- | --- | --- | --- | --- | --- | --- | --- | --- |
| Cc1c(O)c(=O)ccn1C [DEFERIPRONE] | -1.02 | 166 | inactive | – | – | – | – | – | – |
| CN(C)C(=S)NN=C(c1ccccn1)c1ccccn1 | – | – | – | 12 | – | – | – | – | – |
| CC(=O)N(O)CCCCCNC(=O)CCC(=O)N(O)CCCCCNC(=O)CCC(=O)N(O)CCCCCNC(=O)Cn1ccc(=O)c(O)c1C | -1.29 | > 200 | – | – | -1.16 | > 300 | – | – | – |
| CC(=O)N(O)CCCCCNC(=O)CCC(=O)N(O)CCCCCNC(=O)CCC(=O)N(O)CCCCCNC(=O)C12CC3CC(C)(CC(C)(C3)C1)C2 | 2.92 | 92.4 | – | 18 | 1.95 | 163 | 3 | Active | – |
| O=C(O)c1ccc(-n2nc(-c3ccccc3O)nc2-c2ccccc2O)cc1 [DEFERASIROX] | 3.8 | 20.5 | – | 39 | – | – | – | – | – |
| CC(=O)N(O)CCCCCNC(=O)CCC(=O)N(O)CCCCCNC(=O)CCC(=O)N(O)CCCCCNC(=O)C12CC3CC(CC(C3)C1)C2 | 2.11 | 174 | – | – | 1.29 | 119 | 2.2 | Active | – |
| c1ccc2ccccc2c1 | 3.32 | – | – | – | – | – | – | – | – |
| COC(=O)c1ccccc1C(=O)OC [DIMETHYL PHTHALATE] | 1.61 | – | – | – | – | – | – | – | – |
| c1ccc2c(c1)oc1ccccc12 [DIBENZOFURAN] | 4.04 | – | – | – | – | – | – | – | – |
| CC(=O)N(O)CCCCCNC(=O)CCC(=O)N(O)CCCCCNC(=O)CCC(=O)N(O)CCCCCN [DEFEROXAMINE] | – | 16 | 12% | 87 | – | 9.49 | – | – | 400 (≈ 224 mg/mL) |
| CC(=O)N(O)CCCCCNC(=O)CCC(=O)N(O)CCCCCNC(=O)CCC(=O)N(O)CCCCCNC(=O)C12CC3CC(CC(O)(C3)C1)C2 | 0.29 | > 200 | inactive | – | -0.11 | > 100 | – | – | – |
| CC(=O)N(O)CCCCCNC(=O)CCC(=O)N(O)CCCCCNC(=O)CCC(=O)N(O)CCCCCNC(=O)c1ccc(-n2nc(-c3ccccc3O)nc2-c2ccccc2O)cc1 | 2.17 | 20.6 | Active | – | 3.02 | 23.4 | – | Active | – |
| CC(=O)N(O)CCCCCNC(=O)CCC(=O)N(O)CCCCCNC(=O)CCC(=O)N(O)CCCCCNC(=O)CC12CC3CC(CC(C3)C1)C2 | 2.21 | 167 | – | – | 1.47 | 226 | 2.8 | Active | – |
| CC(=O)N(O)CCCCCNC(=O)CCC(=O)N(O)CCCCCNC(=O)CCC(=O)N(O)CCCCCNC(=O)COc1ccc(C)cc1 | 1.68 | > 200 | Active | – | 0.93 | > 150 | – | Active | – |
